NR2E3 ag-1: NR2E3 agonists in two-hybrid cells, primary screen, cell-based, luminescence, CHO-S, Gal4-NCOR/VP16-NR2E3 | Photoreceptor-specific nuclear receptor (Homo sapiens), Q9Y5X4 | luciferase | inhibition of corepressor binding, % at 3.98 µM | actives 0.35% (n = 360,000);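 active = inhibition above the mean of all tested compounds plus 3 SD, cut at about 70% in these data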;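 also: 0% = DMSO with NR2E3 transfected cells and 100% = cells lacking NR2E3 construct; higher means lower luciferase signal from less NR2E3 corepressor binding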
Target sequence (Q9Y5X4 whole entry, looked up, the tested form may be a part): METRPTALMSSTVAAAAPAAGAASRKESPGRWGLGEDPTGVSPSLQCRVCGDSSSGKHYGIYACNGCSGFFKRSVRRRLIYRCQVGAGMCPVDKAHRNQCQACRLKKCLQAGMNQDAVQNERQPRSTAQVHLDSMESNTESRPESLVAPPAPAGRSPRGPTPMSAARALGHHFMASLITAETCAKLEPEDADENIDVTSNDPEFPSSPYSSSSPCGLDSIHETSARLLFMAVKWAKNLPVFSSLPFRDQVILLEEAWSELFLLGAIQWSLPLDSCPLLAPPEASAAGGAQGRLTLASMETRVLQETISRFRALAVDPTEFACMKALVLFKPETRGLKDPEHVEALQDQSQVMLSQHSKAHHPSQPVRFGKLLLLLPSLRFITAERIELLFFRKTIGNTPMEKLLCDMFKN
NR1D1 modulator: modulators of Rev-erb alpha DNA binding, primary screen, biochemical, FITC-DNA, fluorescence polarization, uHTS | Nuclear receptor subfamily 1 group D member 1 (Homo sapiens), P20393 | Rev-erbα–FITC-DNA binding, 90 min | activity, % at 10 µM | actives 0.79% (n = 370,000);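 active = activity above about 14%, limit read from the data; passing the limit was not always enough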;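 also: 0% = DMSO wells with 35 nM protein and 100% = DMSO wells with 750 nM protein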
Neddylation inh: inhibitors of cullin neddylation, primary screen, biochemical, TR-FRET, uHTS, NAE and Ubc12; actives 0.58% (n = 360,000); calls only at 25 µM; in the data active = inhibition above about 36%
PG9 binder: binders of HIV-1 gp120 antibody PG9, primary screen, biochemical, TR-FRET. HIV-1 gp120 / PG9 antibody interaction. TR-FRET gp120-PG9 antibody binding. inhibition, % at 6.7 µM. actives 0.43% (n = 360,000). AID 624416, 2012; in the data active = inhibition above about 8.5%
NR2E3 ag-2: inhibitors of NR2E3-RetCOR corepressor binding, primary screen, NR2E3 agonist project, biochemical, TR-FRET, GST-NR2E3, biotin-RetCOR. 1536-well. inhibition of corepressor binding, % at 4.78 µM. actives 0.12% (n = 320,000). AID 2300, 2010;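 active = percent inhibition above the cutoff of mean plus 3 SD of all tested compounds, set per screening campaign, cut at about 20% in these data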;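 also: 0% = DMSO wells and 100% = biotin wells as full block of FRET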
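Material – GST-tagged NR2E3 plus biotinylated RetCOR corepressor · Quantity – NR2E3 fusion 1.35 nM · Times – 5 h incubation at 4 °C · Medium – pH 7.5 Tris-based buffer · Technique – TR-FRET, Eu(K)-anti-GST donor, streptavidin-D2 acceptor, ex 340, em 617/671 nm · Benchmarks – high control biotin, low control 0.6% DMSO · Format – 1536-well plates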
Rev-erbA confirm: modulators of Rev-erb alpha DNA binding, confirmation, biochemical, FITC-DNA, fluorescence polarization, single point | shares compounds with NR1D1 modulator | 90 min | activation, % at 25 µM | actives 61% (n = 3,000) | AID 1259319, 2017;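 active = activation at or above a set limit, or at least 3 SD above the negative control mean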;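 also: 0% = 35 nM protein with DMSO and 100% = 750 nM protein high control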
RORg counter: modulation of RORgamma DNA binding, dose response, counter-screen for Rev-erb alpha modulator project, biochemical, fluorescence polarization, FITC-DNA | shares compounds with NR1D1 modulator | purified RORgamma protein-FITC-DNA binding | IC50, µM | actives 8% (n = 910) | AID 1259320, 2017;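 active = Compounds whose fitted half-maximal concentration for disrupting protein-DNA binding is below 10 micromolar; the record names Rev-erb in its text, so the target is in doubt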
The depositor's hits bear a star; i = inactive; x = no result shown. Rows were chosen to be rich in hits. Some 2% of all compounds tested hit in one or more screens of this group.

SMILES | NR2E3 ag-1 | NR1D1 modulator | Neddylation inh | PG9 binder | NR2E3 ag-2 | Rev-erbA confirm | others
COc1ccc(-c2cc3c(=O)n(CC(=O)Nc4ccc(C(C)=O)cc4)ncn3n2)cc1 | -20 | 34* | i | -2 | 0 | 41* | RORg counter=>40
COc1ccc(-c2c(C#Cc3ccsc3)c3cc(-c4ccc5c(c4)OCCO5)ccc3n2C)cc1 | 1 | 54* | i | 2 | x | 77* | RORg counter=3.4*
CCn1c(N)nc2c1c(=O)n(C)c(=O)n2C | -1 | -1 | i | -2 | 3 | x
Cc1ccc(NC(=O)c2ccc3c(c2)CCN3S(C)(=O)=O)cc1C | -93 | 2 | i | -3 | 3 | x
Cc1ccc(-n2c(SCC(=O)Nc3cccc4ccccc34)nnc2-c2cnccn2)cc1 | x | -8 | x | x | x | x
COc1ccc(-c2ccc(C#N)c(SCC(=O)NCCc3ccccc3)n2)cc1OC | 0 | x | x | x | -3 | x
CCOC(=O)c1c(NC(=S)Nc2ccc(OC)cc2)sc2c1CCC2 | -9 | 47* | i | -1 | 4 | 37* | RORg counter=>40
Cc1cc(N/C(=N/S(=O)(=O)c2cc(F)ccc2F)c2ccccc2)n(-c2ccccc2)n1 | -6 | -3 | x | 1 | 1 | x
COC(=O)[C@H]1C[C@H](OC(=O)Nc2cccs2)[C@@]2(O)CN(S(=O)(=O)c3ccc(C)cc3)CC2[C@H]1C(=O)OC (stereo not given in full) | -17 | 3 | i | -1 | x | x
CC(NS(=O)(=O)c1cccc(Cl)c1)C(=O)Nc1ccc(-c2nc3ccccc3s2)cc1 (stereo not given) | -122 | 30* | i | 0 | 1 | 10
CC1CCCCC1NC(=O)CSC1=Nc2ccccc2C2CC=NN12 (stereo not given) | -5 | 0 | i | 0 | 1 | x
O=C(O)c1ccc(/C=C2\SC(=S)N(NC(=O)c3ccccc3[N+](=O)[O-])C2=O)cc1 | 2 | 2 | i | -1 | x | x
N#C/C(=C/c1ccc(N2CCOCC2)o1)C(=O)Nc1ccccc1 | -134 | 53* | i | -16 | x | 26*
COc1ccc(-c2ccc(C#N)c(SCC(=O)Nc3sc4c(c3C#N)CCC4)n2)cc1OC | 0 | 40* | i | 0 | 1 | 24*
Cn1c(N)c(C(=O)CSc2nnc(C3CC3)n2-c2ccccc2)c(=O)[nH]c1=O | -16 | -12 | i | -1 | x | x
Cc1cccc(N(C(=O)c2snc(C(N)=O)c2N)C(C(=O)NCC2CCCO2)c2ccc(N(C)C)cc2)c1 (stereo not given) | -14 | 46* | i | 0 | 1 | 14
CCC(NC(=O)CCCN1C(=O)COc2ccc(C)cc21)c1ccccc1 (stereo not given) | x | -5 | x | x | x | x
Cc1ccc2nc(NC(=O)CSc3ncnc4c3oc3ccccc34)sc2c1 | 0 | 9 | i | -6 | x | x
COC(=O)C1=C(C)N(Cc2cccc(C(F)(F)F)c2)C(=NCc2cc(OC)c(OC)c(OC)c2)NC1c1cccc(Cl)c1 (stereo not given) | x | -6 | x | 0 | x | x
CCC(C)(C)c1ccc(OCCCC[n+]2cccc(C)c2)c(C(C)(C)CC)c1 | 10 | 33* | i | -3 | x | 44* | RORg counter=>40
COc1cccc2cc(C(=O)NCc3ccc(Cl)cc3)c(=O)oc12 | 16 | 21* | i | 0 | -1 | 10
CC1=C(C(=O)N2CCOCC2)CC(CC(=O)NCCN2CCOCC2)C(=O)N1Cc1ccccc1 (stereo not given) | -3 | 0 | i | 0 | x | x
Cn1c2ccccc2c(=O)c2c(=O)n(Cc3cccc4ccccc34)cnc21 | x | 18* | x | x | x | 20*
O=C(CSc1nc2ccccc2nc1N1CCCCC1)NCc1ccc(Cl)cc1Cl | x | 47* | x | x | x | 41* | RORg counter=>40
CCOC(=O)c1cc(-c2cc3ccccc3o2)nc2c1c(=O)[nH]c(=O)n2CCOC | 1 | 27* | i | 0 | -1 | 9
SMILES | NR2E3 ag-1 | NR1D1 modulator | Neddylation inh | PG9 binder | NR2E3 ag-2 | Rev-erbA confirm | others
CC(C)CN(C[C@@H](OP(=O)(O)O)[C@H](Cc1ccccc1)NC(=O)O[C@H]1CCOC1)S(=O)(=O)c1ccc(N)cc1 | x | 1 | x | x | x | x
CCOC(=O)c1c(-c2ccccc2)csc1NC(=O)c1cccc(N2C(=O)CCC2=O)c1 | -12 | 26* | i | 1 | 1 | 9
Cc1nc(SCC(=O)Nc2ccccc2C(F)(F)F)c(C#N)c(C)c1CC(=O)c1ccc(Br)cc1 | x | 43* | x | 1 | 5 | 7
COc1ccc(-c2ccc(-c3noc(-c4ccccc4OC)n3)c(OC)n2)cc1 | -22 | 37* | i | 0 | 8 | 15
O=S(=O)(CC1NCCc2ccccc21)NCc1ccc(F)cc1 (stereo not given) | x | 0 | x | x | x | x
CCCCCCOC(=O)C1=C(C)NC(=O)NC1c1ccc2c(c1)OCO2 (stereo not given) | -16 | 17* | i | -4 | 2 | 14
COc1ccc(-c2c(C(F)(F)F)oc3cc(OCC(=O)Nc4ccccc4C(F)(F)F)ccc3c2=O)cc1OC | -29 | 37* | i | -2 | 2 | 20*
CC(Sc1nnc(C(C)Oc2ccc(F)cc2)o1)C(=O)NCc1ccc2c(c1)OCO2 (stereo not given) | -15 | 3 | i | 0 | x | x
O=C(O)CSc1c2ccccc2cc2ccccc12 | -18 | 41* | i | -1 | -4 | 38* | RORg counter=>40
COc1ccc2cc(C(=O)NC3CCCCC3)c(=O)oc2c1 | -15 | 42* | i | -2 | x | 19*
O=C(NN=Cc1ccc(-c2ccccc2)cc1)c1cc(-c2ccc(Cl)cc2)n[nH]1 | x | -12 | x | x | x | x
O=C(C=Cc1ccccc1)c1c[nH]c2ccccc2c1=O | -13 | -1 | i | -1 | x | x
CCOC(=O)c1cc(NC(=O)COC)ccc1O | x | x | x | x | 4 | x
O=C(NCc1ccco1)C1CCCN(S(=O)(=O)c2ccccc2[N+](=O)[O-])C1 (stereo not given) | x | 3 | x | x | x | x
CN(Cc1ccccc1)C(=O)c1cnc(Cc2c[nH]c3ccccc23)c(I)c1 | 23 | 16* | i | 1 | x | 3
N#CCCN(C(=O)Nc1ccccc1)C1CCCCC1 | -40 | -4 | i | 0 | x | x
COc1ccc(CN2CCN(CCc3ccccc3)C(CCO)C2)c(O)c1 (stereo not given) | 5 | 16* | i | 5 | -3 | -1
